Data taken from PubChem BioAssay.
Active and inactive are the calls of the source.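 Rule for the calls, unless noted: active = NADPH fluorescence slope more negative than the mean of all samples by about 3 SD, 99.7% confidence; inactive = the rest.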

How the values were obtained:
[1] = inhibitors of TNFa-induced NFkB p65 translocation, primary screen, imaging, HUVEC, MLSMR starter and 10KST1 sets (AID 438;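 active = inhibition above 20% together with a positive visual image hit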;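 note: compound added about 3h40 before a 20 min TNFalpha stimulation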;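 for inhibition: signal is the nuclear over cytoplasmic p65 intensity ratio per well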); conditions: HUVEC TNFa-induced p65 nuclear translocation; cell count: measured here: nuclei count (cytotoxicity indicator), at 2.08 µM; inhibition: at 2 µM, stronger effect = higher value, 0% TNFa-plus-vehicle, 100% no-TNFa wells
[2] = reduction of polyQ htt aggregates in cells – imaging, exon1htt(103Q)mCFP cells, high-content imaging, primary screen (AID 483;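 active = visual image review flags a hit and inhibition of aggregation exceeds 20%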;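 note: compound exposure lasted 3 days before fixation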;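 for nuclei count: percent of the per-plate median nuclei count of sample wells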); conditions: exon1htt(103Q)mCFP cell line, aggregate imaging, at 2 µM; inhibition of aggregation: stronger effect = higher value; nuclei count: measured here: cell count, toxicity
[3] = endothelial E-selectin expression blockers – imaging, HUVEC, immunofluorescence, MLSMR starter and 10KST1 sets, primary screen (AID 487;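 active = visually confirmed hit in the image check and inhibition above 20%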;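 for inhibition: signal is fraction of cell area covered by stained E-selectin grains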;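 for nuclei count: 100% = median nuclei count of all wells on the same plate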); conditions: HUVEC TNFalpha-induced E-selectin immunofluorescence imaging, at 2 µM; inhibition: stronger effect = higher value; nuclei count: measured here: cell number, toxicity
[4] = target: Voltage-gated potassium channel subunit beta-2 (Rattus norvegicus) (UniProt P62483); assay: inhibitors of rat Kvbeta2 reductase activity – biochemical, NADPH fluorescence, primary screen (AID 622;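 active = fluorescence slope higher than the sample average by over 3 SD, cut at about -0.22 in these data, passing the limit was not always enough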;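 note: slope of raw intensity against log time taken from 70 to 1610 s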); conditions: recombinant KvBeta, 4-cyanobenzaldehyde reduction, at 10 µM, stronger effect = higher value
[5] = target: Voltage-gated potassium channel subunit beta-2 (Rattus norvegicus) (UniProt P62483); assay: enhancers of rat Kvbeta2 NADPH turnover – biochemical, NADPH fluorescence, primary screen (AID 623); conditions: Recombinant KvBeta, NADPH fluorescence decrease slope, 10 min; at 10 µM; stronger effect = lower value;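 note: fluorescence intensity change per second fitted from 20 to 320 s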
[6] = target: Muscarinic acetylcholine receptor M4 (Homo sapiens) (UniProt P08173); assay: M4-linked GIRK flux change, two-sided – cell-based, HEK293 M4/GIRK, thallium flux, BTC-AM, M4 allosteric agonist project, primary screen (AID 625;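 active = fluorescence slope after compound addition differing from the mean of all tested samples at 99.7% confidence, mostly higher but some lower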;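 note: thallium influx through GIRK channels coupled to M4 in HEK293 cells with BTC-AM dye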); conditions: at 10 µM, actives lie on both sides
How it was run: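 assay system = HEK293 cells with M4 receptor and GIRK channels | medium = pH 7.3 thallium assay buffer | doses = 10 µM final, single point | timing = cells overnight at 37 °C, BTC-AM loading 1 h, reads 2 min total | signal = BTC-AM fluorescence, 1 Hz kinetic reads | read-out = post-addition slope, 15–24 s, of baseline-normalized fluorescence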

[7] = blockers of RIG-like receptor reporter activation – cell-based, Sendai virus stimulus, luciferase, 10K MLSCN set, TLR/RLR signaling modifier project, primary screen (AID 602276;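 active = inhibition at or above 50% at 10 µM; inactive = inhibition below 50%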;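 note: firefly luciferase from ISG56 promoter only with Renilla not read in this screen; 0% = Sendai virus plus DMSO and 100% = medium plus DMSO without virus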); conditions: HEK293 RL24 IRF3 luciferase reporter, at 10 µM, stronger effect = higher value
[8] = TLR3 IRF3 reporter activation blockers – cell-based, poly I:C stimulus, luciferase, 10K MLSCN set, primary screen (AID 602277;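 active = inhibition of the reporter signal at or above 50%; inactive = inhibition below 50%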); conditions: HEK293-TLR3 RL24 IRF3 luciferase reporter, at 10 µM, stronger effect = higher value

Muscarinic acetylcholine receptor M4 (Homo sapiens), sequence (P08173 whole entry, looked up): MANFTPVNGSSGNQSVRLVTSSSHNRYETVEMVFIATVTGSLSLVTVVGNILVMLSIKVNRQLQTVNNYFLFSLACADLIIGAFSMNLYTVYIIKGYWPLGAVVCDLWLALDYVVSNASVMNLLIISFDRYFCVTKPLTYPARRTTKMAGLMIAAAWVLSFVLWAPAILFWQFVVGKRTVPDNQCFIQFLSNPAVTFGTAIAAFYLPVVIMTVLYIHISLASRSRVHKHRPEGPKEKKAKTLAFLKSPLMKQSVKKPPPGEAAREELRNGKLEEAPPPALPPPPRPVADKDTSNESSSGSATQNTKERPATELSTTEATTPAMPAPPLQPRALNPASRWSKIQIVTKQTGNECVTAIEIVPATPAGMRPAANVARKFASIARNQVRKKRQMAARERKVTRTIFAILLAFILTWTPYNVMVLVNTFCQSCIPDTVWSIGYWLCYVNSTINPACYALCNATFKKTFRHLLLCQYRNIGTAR
Voltage-gated potassium channel subunit beta-2 (Rattus norvegicus), sequence (P62483 whole entry, looked up): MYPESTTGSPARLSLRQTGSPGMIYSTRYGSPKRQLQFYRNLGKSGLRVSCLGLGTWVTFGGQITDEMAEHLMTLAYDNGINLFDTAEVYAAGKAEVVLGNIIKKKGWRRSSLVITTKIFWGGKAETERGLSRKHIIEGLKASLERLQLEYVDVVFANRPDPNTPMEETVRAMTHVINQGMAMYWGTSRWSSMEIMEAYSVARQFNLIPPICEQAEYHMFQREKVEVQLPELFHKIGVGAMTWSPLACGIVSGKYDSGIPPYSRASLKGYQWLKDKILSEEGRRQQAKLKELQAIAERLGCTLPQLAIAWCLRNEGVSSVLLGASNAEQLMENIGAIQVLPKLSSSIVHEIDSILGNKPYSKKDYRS

SMILES | cell count [1] | inhibition [1] | inhibition of aggregation [2] | nuclei count [2] | inhibition [3] | nuclei count [3] | fluorescence slope [4] | NADPH fluorescence slope [5] | fluorescence slope [6] | inhibition [7] | inhibition [8]
Cc1ccc(-c2nn3c(=O)c(C)nnc3s2)cc1 | 571 | -19.6% (inactive) | -0.2% (inactive) | 98.1% | 3.6% (inactive) | 108% | -0.309 (inactive) | -4.6e-06 (inactive) | 0.0056 (inactive) | -12.3% (inactive) | -53.9% (inactive)
Cc1nnc(SCCn2c(N3CC(C)CC(C)C3)nc3c2c(=O)n(C)c(=O)n3C)s1 (stereo not drawn) | 207 | 3.4% (inactive) | 10.1% (inactive) | 84.9% | 60.7% (active) | 81.2% | -0.598 (inactive) | -2.7e-05 (inactive) | 0.00478 (inactive) | 15.7% (inactive) | 21.2% (inactive)
O=C(NCCN1CCN(c2ccccc2)CC1)c1ccc(NC(=O)C2CCCO2)cc1 (stereo not drawn) | 562 | -21.6% (inactive) | -9% (inactive) | 99.2% | -135% (inactive) | 114% | -0.468 (inactive) | 5.8e-06 (inactive) | 0.00539 (inactive) | 3.22% (inactive) | 6.35% (inactive)
O=C(O)CCn1c(SCc2ccccc2)nc2ccccc21 | 423 | -4.4% (inactive) | 25% (inactive) | 73.9% | -33.6% (inactive) | 93.6% | -0.505 (inactive) | -2.4e-05 (inactive) | 0.00554 (inactive) | -9.99% (inactive) | -40.3% (inactive)
c1ccc(-c2cc3c(nn2)CCc2nonc2-3)cc1 | 339 | 2.4% (inactive) | 19.1% (inactive) | 100% | -9.2% (inactive) | 111% | -0.543 (inactive) | -0.00017 (inactive) | 0.00417 (inactive) | -15.2% (inactive) | -31.9% (inactive)
Cc1ccccc1CN1CCN(CC(=O)NCc2ccco2)C1=O | 395 | -1.7% (inactive) | -11.1% (inactive) | 97.3% | -7.2% (inactive) | 109% | -0.511 (inactive) | -0.000109 (inactive) | 0.00663 (inactive) | 23.3% (inactive) | 22.7% (inactive)
CC(=O)c1ccc(NC(=O)c2noc3c2CCCCC3)cc1 | 214 | 2.3% (inactive) | -0.6% (inactive) | 108% | -10.4% (inactive) | 118% | -0.512 (inactive) | -6e-05 (inactive) | 0.00493 (inactive) | -32.5% (inactive) | -114% (inactive)
Cn1c(Cc2cccs2)nnc1SCC(=O)N1CCc2ccccc21 | 369 | -1.8% (inactive) | 14.1% (inactive) | 93.4% | -67.8% (inactive) | 93.3% | -0.479 (inactive) | -6.1e-05 (inactive) | 0.00472 (inactive) | 8.51% (inactive) | 16.5% (inactive)
N#CC(C(=O)CCN1C(=O)C2CC=CCC2C1=O)c1nc2ccccc2[nH]1 (stereo not drawn) | 286 | -5.7% (inactive) | 4.5% (inactive) | 93.8% | -88.1% (inactive) | 123% | -0.524 (inactive) | 5.4e-05 (inactive) | 0.00584 (inactive) | 18.4% (inactive) | 17.1% (inactive)
COc1ccc(N2CCN(C(=O)CN3C(=O)C4CC=CCC4C3=O)CC2)cc1 (stereo not drawn) | 693 | 9.7% (inactive) | 11% (inactive) | 108% | 55.9% (inactive) | 90.3% | -0.575 (inactive) | 3.5e-05 (inactive) | 0.00533 (inactive) | -11% (inactive) | -14.6% (inactive)
COc1ccc(Cl)cc1NC(=O)c1oc(C)nc1C | 555 | -0.7% (inactive) | -0.3% (inactive) | 97.4% | -1% (inactive) | 108% | -0.35 (inactive) | -4.4e-05 (inactive) | 0.00568 (inactive) | 25.6% (inactive) | 42.6% (inactive)
COc1cc(-c2c(C#N)c(N)nc3c2CCCC3)cc(OC)c1OC | 620 | -8.6% (inactive) | 0.1% (inactive) | 101% | -110% (inactive) | 121% | -0.534 (inactive) | -6.8e-05 (inactive) | 0.0058 (inactive) | 20% (inactive) | 26.4% (inactive)
Cc1cccc(CS(=O)(=O)Cc2ccc(C(=O)NCC3CCCO3)o2)c1 (stereo not drawn) | 450 | 4.5% (inactive) | 13.6% (inactive) | 99.3% | -36.2% (inactive) | 112% | -0.582 (inactive) | 9.9e-06 (inactive) | 0.00601 (inactive) | -2% (inactive) | 8.02% (inactive)
O=C(Cn1cnc2sc(-c3ccccc3)cc2c1=O)N1CCOCC1 | 353 | 6.9% (inactive) | 15.6% (inactive) | 98.1% | -123% (inactive) | 114% | -0.445 (inactive) | -4.1e-05 (inactive) | 0.00489 (inactive) | 6.22% (inactive) | -5.03% (inactive)
Cn1c(=O)cc(SCC(=O)N2CCOCC2)c2ccc(Cl)cc21 | 442 | -3.9% (inactive) | -3.2% (inactive) | 89.4% | 52.1% (inactive) | 92.6% | -0.557 (inactive) | -5.8e-05 (inactive) | 0.00569 (inactive) | 15% (inactive) | 23.4% (inactive)
CC(C(=O)N1CCc2ccccc21)N1CCc2ccccc2C1 (stereo not drawn) | 597 | -1% (inactive) | 16.1% (inactive) | 91.1% | -86.5% (inactive) | 99.9% | -0.455 (inactive) | 0.000133 (inactive) | 0.00595 (inactive) | 10.2% (inactive) | 22.3% (inactive)
Cc1ccc(S(=O)(=O)NCCNC(=O)c2ccccc2)cc1 | 212 | -4.9% (inactive) | 10.3% (inactive) | 97.8% | -38.2% (inactive) | 93.6% | -0.282 (inactive) | -4.2e-05 (inactive) | 0.00552 (inactive) | 13.4% (inactive) | 10.4% (inactive)
CCn1c(SCC(=O)N2CCCc3ccccc32)nnc1-c1cccs1 | 697 | 1.4% (inactive) | 4.3% (inactive) | 98.7% | -172% (inactive) | 129% | -0.531 (inactive) | -2.4e-05 (inactive) | 0.00467 (inactive) | 14% (inactive) | 13.4% (inactive)
Cc1cc(OC(=O)N2CCOCC2)cc(C)c1Cl | 309 | -12.3% (inactive) | -22.3% (inactive) | 114% | -50% (inactive) | 130% | -0.444 (inactive) | 5.1e-05 (inactive) | 0.00877 (inactive) | -13.8% (inactive) | 99.2% (active)
CCOc1cc(C2C(C(=O)c3ccccc3)=C(C(=O)OC)Nc3nnnn32)ccc1O (stereo not drawn) | 351 | -7.9% (inactive) | 0% (inactive) | 110% | -69.2% (inactive) | 157% | -0.52 (inactive) | -3.5e-05 (inactive) | 0.00584 (inactive) | 0.723% (inactive) | 11.1% (inactive)
O=C(NC1CCCC1)c1c[nH]c2ccc(F)cc2c1=O | 442 | -4% (inactive) | -14.3% (inactive) | 118% | -16% (inactive) | 104% | -0.266 (inactive) | -1.4e-05 (inactive) | 0.00803 (inactive) | -2.78% (inactive) | -20.3% (inactive)
COCCOc1nc2ccccc2nc1C | 351 | 5.2% (inactive) | 8.5% (inactive) | 87.8% | -5.9% (inactive) | 104% | -0.615 (inactive) | -2.4e-05 (inactive) | 0.00668 (inactive) | 16.4% (inactive) | 2.62% (inactive)
CCOC(=O)c1sc(NC(=O)CSc2nnc(-c3ccco3)n2CC)c(C(=O)OCC)c1C | 696 | -10.9% (inactive) | -26.7% (inactive) | 104% | -27.8% (inactive) | 92.7% | -0.565 (inactive) | -3.7e-05 (inactive) | 0.00558 (inactive) | -9.39% (inactive) | -38.2% (inactive)
ON1C2CCCCC2N(O)C1c1c(F)c(F)c(F)c(F)c1F (stereo not drawn) | 431 | 4.1% (inactive) | -6.9% (inactive) | 105% | -53.7% (inactive) | 102% | -0.546 (inactive) | -2.9e-05 (inactive) | 0.00415 (inactive) | 15.7% (inactive) | 22% (inactive)
CC(C)(C)NC(=O)Nc1ccccc1C(N)=O | 657 | 1.6% (inactive) | -14.8% (inactive) | 108% | -34.5% (inactive) | 107% | -0.539 (inactive) | -8e-06 (inactive) | 0.0058 (inactive) | 3.23% (inactive) | -20.8% (inactive)
Cc1nc(C)c(C(=O)C2=C(O)C(=O)N(CCN3CCOCC3)C2c2cccnc2)s1 (stereo not drawn) | 256 | -0.4% (inactive) | 22.5% (inactive) | 92.8% | -7.1% (inactive) | 96.9% | -0.557 (inactive) | -0.000101 (inactive) | 0.0026 (inactive) | 17.2% (inactive) | 22.7% (inactive)
O=C(CSc1nnnn1Cc1ccccc1)Nc1ccc2c(c1)OCO2 | 551 | -10.7% (inactive) | 10% (inactive) | 92.1% | -1% (inactive) | 93.6% | -0.257 (inactive) | -9.5e-06 (inactive) | 0.00493 (inactive) | 1.63% (inactive) | 2.13% (inactive)
O=C(CCCCCn1c(=O)[nH]c2ccsc2c1=O)N1CCCCC1 | 306 | -1.8% (inactive) | 25.2% (inactive) | 91.7% | -75% (inactive) | 85.7% | -0.457 (inactive) | -2.3e-05 (inactive) | 0.0042 (inactive) | 18.4% (inactive) | 6.28% (inactive)
